Only some compounds are listed: those with a hit (about 3.3% of all), similar ones and a draw of the others.
TDP2 inh – blocks human TDP2 phosphodiesterase activity; O95551; recombinant TDP2, T5PNP hydrolysis, p-nitrophenol absorbance 415 nm; inhibition, % at 12.8 µM; 0.34% of 370,000 active;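 active means inhibition above the mean of all tested compounds plus 3 SD, set per campaign, cut at about 25% in these data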;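 further: 0% = DMSO with enzyme and 100% = buffer with substrate but no TDP2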
Target sequence (O95551 whole entry, looked up): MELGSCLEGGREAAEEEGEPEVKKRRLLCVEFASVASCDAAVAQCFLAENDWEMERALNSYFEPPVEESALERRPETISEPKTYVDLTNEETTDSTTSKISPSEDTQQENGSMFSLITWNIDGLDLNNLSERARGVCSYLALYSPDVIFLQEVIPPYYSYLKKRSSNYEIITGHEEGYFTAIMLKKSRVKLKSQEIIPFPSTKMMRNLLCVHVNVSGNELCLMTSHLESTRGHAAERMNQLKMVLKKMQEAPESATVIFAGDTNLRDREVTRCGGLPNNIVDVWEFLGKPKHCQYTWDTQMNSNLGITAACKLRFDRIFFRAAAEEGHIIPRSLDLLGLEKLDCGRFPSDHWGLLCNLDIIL
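Assay system: Recombinant human TDP2 | Quantity: 120 nM TDP2 per well | Incubation: 2 h at 37 °C | Signal: Epi absorbance | Evaluation: Percent inhibition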
PRMT1 inh – blocks human protein arginine methyltransferase 1; AID 652257; Q99873; recombinant PRMT1, activity-based probe fluorescence polarization; 1.3% of 370,000 active; inhibition, % at 2.79 µM;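 active means inhibition above about 21% made by adding two undisclosed values, limit read from the data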
MBD2 inh – blocks human MBD2 binding to methylated DNA. Q9UBB5. TR-FRET, MBD2 binding to methylated oligonucleotide. inhibition, % at 4.4 µM. 0.31% of 370,000 active; in the data active means inhibition above about 13%
SIAE primary – inhibitors of human sialic acid acetylesterase SIAE | Q9HAT2 | SIAE FP-Rh probe binding, fluorescence polarization | inhibition, % at 9.66 µM | 0.69% of 370,000 active;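 active means inhibition above a cutoff: mean of compounds within the control limits plus 3 SD of those, cut at about 17% in these data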;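 further: 0% = plate median of compound wells and 100% = probe without SIAE protein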
LEDGF integ inh – blocks HIV-1 LEDGF/p75-dependent DNA integration. TR-FRET IN-LEDGF/p75 DNA integration, Eu/Cy5. inhibition, % at 3.7 µM. 0.64% of 370,000 active;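 active means inhibition above the screen-wide mean plus 3 SD, cut at about 13% in these data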;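 further: signal is the Cy5 over europium emission ratio at 671 and 618 nm; 0% = plate median of compound wells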
UHRF1 MBD2 ctr – UHRF1 methyl-DNA binding inhibition; UHRF1 binding to methylated oligo, TR-FRET; Q96T88; AID 687016; 0.75% of 370,000 active; inhibition, % at 4.4 µM; in the data active means inhibition above about 21%;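 further: UHRF1 SRA domain binding a hemimethylated CpG hairpin DNA probe; 0% = median of test compound wells and 100% = reference inhibitor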
An asterisk follows results filed as active.

SMILES	TDP2 inh	PRMT1 inh	MBD2 inh	SIAE primary	LEDGF integ inh	UHRF1 MBD2 ctr
COc1ccc2c(c1)N[C@@](CCNC=O)(c1[nH]c3ccccc3c1CCNC=O)C2=O	-10	6	2	0	-5	-1
NC(=O)CSc1cn(Cc2ccc(F)cc2)c2ccccc12	-14	1	-1	1	5	1
CC(C)[C@H]1/C(=C/C2CC2)N2C(=O)C[C@@H](c3ccccc3)N=C2N1Cc1ccc2c(c1)OCO2	2	-1	-1	-2	-3	-1
CC(C)N(Cc1ccccc1)C(=O)CCS(=O)(=O)c1ccc2c(c1)oc(=O)n2C	1	22*	-2	1	0	2
Nc1cc(=O)[nH]c(SCC(=O)Nc2cc(S(=O)(=O)N3CCCCCC3)ccc2Cl)n1	3	23*	1	-16	-2	3
CCN(C(=O)COC(=O)c1cc(-c2ccc(C)o2)nc2ccccc12)C1CCS(=O)(=O)C1 (stereo not given)	5	23*	-1	12	-3	-2
CN(CC(=O)N1CCN(c2ccccc2)CC1)S(=O)(=O)c1cnc[nH]1	-3	1	-2	0	2	29*
c1nc(NCC2CCCOC2)c2cc(-c3ccc4c(c3)OCO4)ccc2n1 (stereo not given)	-7	4	-8	-12	3	2
Cc1cc2c(NC(=O)CCCC(=O)O)cccc2nn1	7	-1	-1	2	1	0
CN(C)c1ccc(C=Cc2ccnc3c(O)cccc23)cc1	6	-2	1	23*	2	-4
CCCN(C)C1CN(Cc2cn(Cc3cc(C)cc(C)c3)nn2)S(=O)(=O)C1 (stereo not given)	-9	3	7	-3	-2	22*
COc1ccc(S[C@]2(C(=O)N3CCOCC3)CC(=O)N(C(=O)Nc3ccc(C)c(Cl)c3)[C@@H]2c2ccc(OC)cc2)cc1	0	11	1	-7	-4	3
COC(=O)c1ccc(C2C(C#N)=C(N)Oc3cc(N)ccc32)cc1 (stereo not given)	4	2	3	-1	10	-2
N=C1CCCN1CC(=O)c1ccc(Br)cc1	5	-2	6	1	0	22*
Cc1cc(N(C)C)ccc1N=Nc1ccc(N)cc1	3	-1	-1	-3	5	-9
CC[C@@]12C(=O)N(c3ccccc3)C(=O)N1[C@H](c1cccc(C)c1)[C@@H]1C(=O)N(Cc3ccccc3)C(=O)[C@@H]12	11	2	7	1	10	24*
N#Cc1c(=O)c2nc(NCc3ccccc3)ncc2n2ccccc12	10	0	-4	-2	44*	-12
O=S(=O)(c1ccc(F)cc1)n1c(CN2CCOCC2)nc2ccccc21	2	1	-4	1	-2	2
CC(=O)N1c2ccc(S(=O)(=O)N3CCCC3C(=O)NCc3ccccc3Cl)cc2CC1C (stereo not given)	-2	3	3	-5	-6	49*
C[C@@H]1[C@@H](c2ccccc2)c2cc3ccccc3nc2C(=O)C[C@@H]1C(=O)N1CCCC1	6	0	-2	-4	-2	-3
COc1ccc(Cc2c(-c3ccc(F)cc3)nc3ccc(C)cn23)c(C)c1	1	4	4	4	-2	21*
O=C(OCc1ccccc1)[C@H](Cc1ccccc1)NC(=O)[C@@H]1CC=C[C@@H]2CCN(C3CCCCC3)C(=O)[C@@H]21	-3	0	2	-9	-1	-1
COC(=O)CSC1=C(C#N)C(c2ccc(Cl)cc2)C(C(=O)OC)C(=O)N1 (stereo not given)	14	3	11	-1	1	23*
CCNC(=O)N(C)[C@H]1C[C@H]2c3[nH]c4cccc(-c5cccc(F)c5)c4c3CCN2C(=O)[C@H]1[C@H](C)O	-7	3	1	4	-1	-1
CCOc1ccc(N=C2NC(=O)S/C2=C\c2ccc(N(C)C)cc2)cc1	5	3	-7	-99	2	-5
SMILES	TDP2 inh	PRMT1 inh	MBD2 inh	SIAE primary	LEDGF integ inh	UHRF1 MBD2 ctr
CCCc1cn(-c2ccc3c(c2)[C@]2(CC(=O)N(C)C2c2ccccc2)C(=O)N3CC(C)C)nn1 (stereo not given in full)	-9	0	5	4	1	0
O=C(O)CCCCCn1c(SCC(=O)N2CCCC2)nc2ccsc2c1=O	3	0	3	-1	0	-1
O=C1CCC[C@H]2Cc3nc4ccccc4cc3C[C@]23CCCN13	5	-2	-2	-4	-1	0
O=C(Nc1ccccc1F)O[C@@H]1CC[C@@]23CCCN2C(=O)CCC[C@H]3C1	-2	0	-7	6	-1	0
O=S(=O)(c1ccc2nc(Nc3ccccc3)ccc2c1)N1CCCCC1	-3	2	11	-2	-2	23*
O=C1[C@H](c2ccccc2)[C@@H](c2ccccc2)N1c1ccncc1	1	-2	9	-2	-1	22*
Nc1[nH]c(C(=O)c2ccccc2)c(-c2ccc(Cl)cc2)c1C(=O)NCCC1=CCCCC1	10	-3	-6	6	-4	-1
COc1cc(OC)c2c(O)c3c(=O)cc(C)oc3c(-c3c(OC)cc4cc5c(c(O)c4c3O)C(=O)CC(C)(O)O5)c2c1 (stereo not given)	2	-4	7	-7	2	3
COc1cc2c(cc1OC)C(C(=O)N(C)Cc1ccccc1)C(c1cccnc1)N(C)C2=O (stereo not given)	-5	0	3	-3	3	38*
CCOC(=O)c1cccc(N2C(=O)Nc3ccccc3N2O)c1	-1	-3	3	8	1	23*
COc1ccc(C(=O)CCN2CCc3cc(OC)c(OC)cc3C2)cc1	-2	22*	-3	7	-2	2
CC1=C(C(=O)O)N2C(=O)C(NC(=O)c3c(F)cccc3F)C2SC1 (stereo not given)	-4	-2	-4	11	3	-4
COC(=O)C[C@H]1CC[C@@H]2[C@H](COc3ccc(NS(C)(=O)=O)cc3C(=O)N2C)O1	4	-1	2	-3	-3	-2
CC(=O)C1C(c2ccc(C)cc2)c2c(n[nH]c2C)CC1(C)O (stereo not given)	4	-3	7	12	2	23*
Cc1ccc(NC(=O)CCCN2C(=S)NC(C)(C)CC2C)cc1 (stereo not given)	-2	-1	0	1	-2	0
CC(C)C1N=C2c3ccccc3N=C(SCc3cc(=O)n4cc(Cl)ccc4n3)N2C1=O (stereo not given)	12	-1	3	19*	0	-3
Cc1ccc(C2CC(c3ccco3)n3ncnc3N2)cc1 (stereo not given)	-10	4	-3	6	0	0
COc1cc(OC)c2c(=O)c3c(C(=O)O)c(O)ccc3oc2c1	10	-5	-1	10	4	-7
Cc1ccccc1N/C(SCc1ccc(Cl)cc1)=C(/C#N)C(=O)NCc1ccco1	-1	3	6	-6	3	22*

Assay outcomes as filed in PubChem.
